Screening results as filed in PubChem BioAssay.
Only some compounds are listed: those with a hit (about 5.3% of all), similar ones and a draw of the others.
CSC inhib – blocks cancer stem cells; cancer stem cell-like cells viability, luminescence; inhibition, % at 7.5 µM; hit rate 1.1% among 300,000; AID 2717; in the data active = inhibition above about 75%; inconclusive = no clear call, values can overlap the other calls; tested in HMLE shEcad cells
NLRP3 yeast inh – inhibitors of NALP3 inflammasome in yeast. hit rate 0.39% among 330,000. AID 2825. Yeast reconstituted NLRP3/ASC/caspase-1, beta-gal luminescence, 24 h. inhibition, % at 10 µM;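 active = inhibition of 50% or more; inactive = inhibition below 50%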
T cruzi repl – T. cruzi replication inhibition. hit rate 1.4% among 300,000. inhibition, % (concentration not given with the values). AID 1885. T. cruzi beta-gal in NIH3T3, luminescence, 90 h;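 active = mean inhibition across valid replicates above about 55%, limit read from the data; inconclusive = mean below that limit but half or more replicates reach it; inactive = mean below it, under half of replicates reach it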;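 note: signal also drops with host cell toxicity which is not excluded here; higher percent means less beta-gal luminescence so fewer parasites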
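Material: NIH/3T3 host cells with β-galactosidase reporter T. cruzi; Input: 5,000 host fibroblasts per well; Medium: DMEM, 2% fetal bovine serum; Compound: 50 nL DMSO compound solution per well; Schedule: 3 h host attachment, then at least 90 h co-culture; Detection: luminescent β-galactosidase signal after 60 min lysis.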
Mdm2 MdmX PPI – inhibitors of human Mdm2/MdmX interaction; hit rate 3% among 330,000; SaOS-2 split-luciferase Mdm2/MdmX complementation, luminescence; inhibition, % at 8 µM; AID 485346;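 active = inhibition of at least 50% at 8 µM in the primary screen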
Target sequence (O15151 whole entry, looked up): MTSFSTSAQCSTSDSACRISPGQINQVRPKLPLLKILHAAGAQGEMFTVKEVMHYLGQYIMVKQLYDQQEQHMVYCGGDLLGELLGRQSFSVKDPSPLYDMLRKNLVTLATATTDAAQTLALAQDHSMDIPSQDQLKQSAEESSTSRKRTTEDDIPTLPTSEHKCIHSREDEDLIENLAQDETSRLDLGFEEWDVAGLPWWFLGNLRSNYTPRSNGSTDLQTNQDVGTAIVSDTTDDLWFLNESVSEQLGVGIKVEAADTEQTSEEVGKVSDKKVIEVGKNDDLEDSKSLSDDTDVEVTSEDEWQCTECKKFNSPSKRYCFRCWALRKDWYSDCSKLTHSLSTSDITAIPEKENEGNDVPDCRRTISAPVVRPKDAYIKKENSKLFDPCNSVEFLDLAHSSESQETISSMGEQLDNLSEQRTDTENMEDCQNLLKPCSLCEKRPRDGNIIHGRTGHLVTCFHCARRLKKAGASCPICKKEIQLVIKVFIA
Target sequence (Q00987 whole entry, looked up): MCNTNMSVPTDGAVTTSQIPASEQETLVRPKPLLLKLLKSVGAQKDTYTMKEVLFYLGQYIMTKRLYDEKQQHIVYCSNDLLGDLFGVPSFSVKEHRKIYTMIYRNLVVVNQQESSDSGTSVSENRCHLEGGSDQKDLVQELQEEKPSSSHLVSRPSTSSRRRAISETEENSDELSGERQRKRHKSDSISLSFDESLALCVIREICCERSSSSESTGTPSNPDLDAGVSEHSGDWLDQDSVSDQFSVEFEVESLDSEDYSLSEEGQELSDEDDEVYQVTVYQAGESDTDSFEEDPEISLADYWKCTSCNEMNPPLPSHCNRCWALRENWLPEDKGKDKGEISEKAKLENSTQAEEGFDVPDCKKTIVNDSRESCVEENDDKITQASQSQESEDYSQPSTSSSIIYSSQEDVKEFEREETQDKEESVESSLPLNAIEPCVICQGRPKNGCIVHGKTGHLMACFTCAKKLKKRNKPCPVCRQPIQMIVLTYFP
Calb FLC – C. albicans growth modulation with fluconazole | C. albicans CaCi-2 (fluconazole-resistant clinical isolate) + fluconazole, Alamar Blue growth, 48 h | growth inhibition, % (test concentration not listed) | hit rate 0.57% among 300,000;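 active = growth inhibition above about 58% in most replicates, limit read from the data, passing the limit was not always enough; inconclusive = exactly half the replicates above a set limit; inactive = most replicates below a set limit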;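 note: all wells also contain fluconazole at 8 µg/ml as a sub-toxic cotreatment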
Beta cell apopt – beta cell apoptosis inhibition; INS-1E cytokine-induced death, ATP luminescence, 48 h; percent of positive-control rescue, neutral wells zero; protection from apoptosis, % (concentration not given with the values); hit rate 0.8% among 300,000; AID 435005;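 active = Every replicate reaches about 75%, or at least half do and their mean reaches it too, limit read from the data; inconclusive = At least half of replicates reach the limit but their mean does not; inactive = Under half of replicates reach the limit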;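 note: higher means more ATP so stronger rescue from cytokine killing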
Mdm2 MdmX conf – confirmation of human Mdm2/MdmX interaction inhibitors; shares compounds with Mdm2 MdmX PPI; Mdm2-MdmX binding, luminescent assay; inhibition, % at 8 µM; hit rate 55% among 10,000; AID 489028; in the data active = inhibition above about 40%
FLuc counter – inhibits full-length luciferase, flagging false Mdm2/MdmX hits. hit rate 77% among 6,200. inhibition, % at 8 µM. SaOS-2 full-length luciferase counterscreen, luminescence. shares compounds with Mdm2 MdmX PPI. AID 504607;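 active = mean inhibition at 8 µM reaching about 37%, which flags the compound as non-specific, limit read from the data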;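 note: p53-null SaOS-2 cells with luciferase driven by a doxycycline-inducible promoter; compound on cells about two nights before reading with doxycycline added after day one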
Of the large screens only hits and unclear results are named; the others gave an inactive call (follow-up assays come after a bar, where shown).

COc1ccc(C2C(C#N)=C(N)Oc3c2ccc2cccnc32)cc1OC (centres undefined)	Mdm2 MdmX PPI 81, Calb FLC 93, Beta cell apopt 99 | Mdm2 MdmX conf 78 | FLuc counter 60
NC(=O)C1(N2CCCCC2)CCN(C(=O)CSc2nc3ccccc3o2)CC1	none (no result: CSC inhib)
Cc1cc(C)nc(NC(=NCCc2c[nH]c3ccccc23)NC(=O)Nc2ccccc2)n1	Mdm2 MdmX PPI 63.9 | Mdm2 MdmX conf inactive | FLuc counter 63.3
CC(=O)c1ccc(OCc2cc(C(=O)N(C)Cc3cc(C)no3)no2)cc1	none
C=C1[C@@H](O)[C@@H]2O[C@]3(CC[C@H](/C=C/[C@@H](C)[C@@H]4CC(C)=CC5(O[C@H](C[C@@](C)(O)C(=O)OC)CC[C@H]5O)O4)O3)CC[C@H]2O[C@@H]1[C@@H](O)C[C@H](C)[C@H]1OC2(CCCCO2)CC[C@H]1C (some centres undefined)	CSC inhib 77, Mdm2 MdmX PPI 100, Beta cell apopt 108 (no result: T cruzi repl, Calb FLC) | Mdm2 MdmX conf 100 | FLuc counter inactive
COC(=O)c1ccccc1NC(=S)NC(=O)COc1ccc(C)cc1	none
COc1ccc2cc3cc(C(=O)NCCN4CCc5ccccc5C4)oc3nc2c1	none (no result: Calb FLC)
COc1ccc(NC(=O)c2ccc(NC(=O)C3CC3)cc2)cc1	none
O=C(Oc1cccc(/C=N/Nc2nc(Nc3ccccc3)nc(N3CCOCC3)n2)c1)c1ccco1	Mdm2 MdmX PPI 58.3 | Mdm2 MdmX conf 48.5 | FLuc counter 118.2
COc1ccc(OC)c2c1C(=O)c1ccccc1C2=O	none
COC(=O)C1=CN(c2cc(C)cc(C)c2)C=C(C(=O)OC)C1c1cccc(F)c1	T cruzi repl 55, Mdm2 MdmX PPI 53 | Mdm2 MdmX conf inactive | FLuc counter 106
CCS(=O)(=O)c1ncc(Cl)c(C(=O)Nc2ccc(S(=O)(=O)N(C)c3ccccc3)cc2)n1	CSC inhib 98, Mdm2 MdmX PPI 98, Beta cell apopt 105 | Mdm2 MdmX conf 100 | FLuc counter 51
COc1ccc(C(=O)Oc2c(CN3CCOCC3)cc(Cl)c3cccnc23)cc1	Mdm2 MdmX PPI 55, Calb FLC 88 | Mdm2 MdmX conf inactive | FLuc counter 43
COc1ccc(C(=O)N/N=C(\C)c2ccccn2)cc1OC	CSC inhib 91.1, Mdm2 MdmX PPI 98.5, Beta cell apopt 98.4 | Mdm2 MdmX conf inactive
CCC/C(O)=C1\C(=O)CCCC1=NCCc1c(C)[nH]c2ccc(C)cc12	none
Cc1ccc(CN2CC(C(=O)Nc3ccncc3)CC2=O)cc1 (centres undefined)	none (no result: CSC inhib)
COc1ccc(-n2nc3c(N4CCC(C(=O)NCc5ccccc5C)CC4)nnc(C)c3c2C)cc1	Mdm2 MdmX PPI 100 | Mdm2 MdmX conf 98 | FLuc counter 51
Nc1ccc(C(=O)OCC(=O)N2c3ccccc3Sc3ccccc32)cc1[N+](=O)[O-]	none (no result: NLRP3 yeast inh, T cruzi repl, Mdm2 MdmX PPI, Calb FLC)
Cc1ccc(NC(=O)CSc2nc3[nH]ncc3c(=O)[nH]2)cc1	Calb FLC inconclusive
Cc1cccc2sc(NNC(=O)c3cc(-c4cccs4)nc4ccccc34)nc12	CSC inhib 103.2, Mdm2 MdmX PPI 81.9, Calb FLC 84.9 (no result: Beta cell apopt) | Mdm2 MdmX conf 51.3 | FLuc counter 61.0
O=C(N/N=C1/CCCc2ccccc21)C(c1ccccc1)c1ccccc1	Mdm2 MdmX PPI 58.1 | Mdm2 MdmX conf inactive
Cc1cccc(OCc2nnc(SCC(=O)N3CCCC3)o2)c1	none
C=CCC[C@H](Cc1ccc(F)cc1)C(=O)OC[C@H](Cc1c[nH]c2ccccc12)NC(=O)[C@@H](CC=C)CC(=O)N(CCO)Cc1ccccc1	Mdm2 MdmX PPI 87.4 (no result: T cruzi repl, Calb FLC) | Mdm2 MdmX conf inactive
O=C(NC(NC(=S)Nc1ccc(Cl)cc1Cl)C(Cl)(Cl)Cl)c1cccc([N+](=O)[O-])c1 (centres undefined)	CSC inhib 128, T cruzi repl 74, Mdm2 MdmX PPI 98, Beta cell apopt 97 | Mdm2 MdmX conf 94 | FLuc counter inactive
O=[N+]([O-])c1ccc(O)c(-c2cc(C(F)(F)F)nc(-c3ccccc3)n2)c1	CSC inhib 88.4, Mdm2 MdmX PPI 95.3, Beta cell apopt 119.0 | Mdm2 MdmX conf 99.3 | FLuc counter 51.5
Cc1ccc(-c2[nH]c3cc(C(N)=O)ccc3c(=O)c2O)cc1	none (no result: CSC inhib)
C/C=C/COC(=O)c1[nH]c2c(c1C)C(=O)CC(c1ccco1)C2 (centres undefined)	Mdm2 MdmX PPI 65 | Mdm2 MdmX conf 56 | FLuc counter 73
O=C(Nc1nc(-c2ccc(-c3ccccc3)cc2)cs1)C1=COCCO1	Mdm2 MdmX PPI 65 | Mdm2 MdmX conf 57 | FLuc counter 41
COc1ccc(C(=O)OCC(=O)c2ccc3c(c2)NC(=O)CO3)cc1OC	none (no result: T cruzi repl, Calb FLC)
Fc1ccc(/C=C2\CCCC3=C2Nc2ncnn2C3c2ccc(F)cc2)cc1 (centres undefined)	Mdm2 MdmX PPI 99 | Mdm2 MdmX conf 47 | FLuc counter inactive
O=C(/C=C/c1ccccc1)Nc1cccc(C(=O)O)c1	Mdm2 MdmX PPI 68 | Mdm2 MdmX conf 64 | FLuc counter inactive
CC1CC(C)(C)Nc2ccc(OC(=O)c3ccco3)cc21 (centres undefined)	none
